According to ChEMBL document CHEMBL4477209, “Indole-2-carboxamide-based MmpL3 Inhibitors Show Exceptional Antitubercular Activity in an Animal Model of Tuberculosis Infection” (J Med Chem, 2016):
In brackets after ≈: the same amount, converted by molar mass. Activity calls are given as the source filed them. The rule behind the calls is not given here.

Key:
[1] = test system: Mycobacterium tuberculosis H37Rv; experiment: Inhibition of MmpL3 in clinical isolates of drug sensitive Mycobacterium tuberculosis H37Rv after 7 to 14 days by alamar blue assay
[2] = test system: Mycobacterium tuberculosis; experiment: Inhibition of MmpL3 in clinical isolates of drug sensitive Mycobacterium tuberculosis V4207 after 7 to 14 days by alamar blue assay
Vero = experiment: Cytotoxicity against african green monkey Vero cells; format: cell-based; conditions: Chlorocebus sabaeus
[3] = Selectivity index, ratio of IC50 for african green monkey Vero cells to MIC for clinical isolates of Mycobacterium tuberculosis; format: toxicity; conditions: read-out: Selectivity Index
[4] = test system: Mycobacterium tuberculosis; experiment: Antimycobacterial activity against Mycobacterium tuberculosis H37Rv grown on serum isolated from 100 mg/kg, po treated BALB/c mouse for 30 to 120 mins assessed as reduction in bacterial growth followed by bacterial addition incubated for 7 days by alamar blue reagent based serum inhibition titration assay; format: functional, organism-based
Procedure, shortened: (§1)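 Six-week-old female BALB/c mice (20 g) given one oral dose as suspension in 0.5% CMC in water; isoniazid 10 mg/kg as positive control, vehicle as negative. Serum collected at 30, 60 and 120 min, pooled from three mice per time point, 2-fold serially diluted. 10^4 CFU H37Rv added per well, 7 days at 37 °C. alamarBlue added for 16−18 h, fluorescence read at Ex544/Em590 and plotted against serum titration.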

[5] = Oral bioavailability in BALB/c mouse at 100 mg/kg administered for 30 to 120 mins followed by Mycobacterium tuberculosis H37Rv addition to compound treated serum incubated for 7 days by alamar blue reagent based serum inhibition titration assay; format: ADME, organism-based; conditions: in vivo; procedure, shortened: as §1
[6] = Tmax in BALB/c mouse plasma at 100 mg/kg administered via oral gavage after 0.25 to 24 hrs by LC-MS analysis; format: ADME, organism-based
Procedure, shortened: (§2)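 Female BALB/c mice (20 g) got a single 100 mg/kg oral gavage dose. Three animals were sacrificed per time point at 0, 0.25, 0.5, 1, 2, 4, 8 and 24 h. Cardiac blood was spun at 12 000g, 4 °C for plasma. Lungs were bead-beaten in water and the supernatant taken. Both matrices were quantified by LC-MS/MS with an indole-2-carboxamide internal standard. Parameters came from noncompartmental analysis.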

[7] = Tmax in BALB/c mouse lung at 100 mg/kg administered via oral gavage after 0.25 to 24 hrs by LC-MS analysis; format: ADME, organism-based; procedure, shortened: as §2
[8] = Cmax in BALB/c mouse plasma at 100 mg/kg administered via oral gavage after 0.25 to 24 hrs by LC-MS analysis; format: ADME, organism-based; parameters: dose 100 mg/kg, route oral
Procedure, shortened: (§3)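 Female BALB/c mice (20 g), single oral gavage dose of 100 mg/kg. Cardiac blood and lungs taken at 0, 0.25, 0.5, 1, 2, 4, 8 and 24 h (n = 3 per time point). Plasma separated by centrifugation; lungs bead-beaten in water and supernatant recovered. Drug quantified by LC-MS/MS against an indole-2-carboxamide internal standard. Parameters derived by noncompartmental analysis.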

[9] = Cmax in BALB/c mouse lung at 100 mg/kg administered via oral gavage after 0.25 to 24 hrs by LC-MS analysis; format: ADME, organism-based; parameters: dose 100 mg/kg, route oral; procedure, shortened: as §3
[10] = AUClast in BALB/c mouse plasma at 100 mg/kg administered via oral gavage after 0.25 to 24 hrs by LC-MS analysis; format: ADME, organism-based; parameters: dose 100 mg/kg, time 0.25-24 hr, route oral; procedure, shortened: as §3
[11] = AUClast in BALB/c mouse lung at 100 mg/kg administered via oral gavage after 0.25 to 24 hrs by LC-MS analysis; format: ADME, organism-based; conditions: in vivo; procedure, shortened: as §3
[12] = AUMClast in BALB/c mouse plasma at 100 mg/kg administered via oral gavage after 0.25 to 24 hrs by LC-MS analysis; format: ADME, organism-based; conditions: in vivo; procedure, shortened: as §3
[13] = AUMClast in BALB/c mouse lung at 100 mg/kg administered via oral gavage after 0.25 to 24 hrs by LC-MS analysis; format: ADME, organism-based; conditions: in vivo; procedure, shortened: as §3
[14] = Mean residence time (last) in BALB/c mouse plasma at 100 mg/kg administered via oral gavage by LC-MS analysis; format: ADME, organism-based; procedure, shortened: as §3
[15] = Mean residence time (last) in BALB/c mouse lung at 100 mg/kg administered via oral gavage by LC-MS analysis; format: ADME, organism-based; procedure, shortened: as §3
[16] = test system: Mycobacterium tuberculosis; experiment: Antimycobacterial activity against Mycobacterium tuberculosis H37Rv infected in BALB/c mouse model assessed as reduction in CFU counts in lung at 100 mg/kg administered daily via oral gavage for 5 days per week measured after 14 days post dosage relative to control; format: functional
Procedure, shortened: (§4)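 Female BALB/c mice, 4-6 weeks old, aerosol-infected with H37Rv (about 10^3 CFU); five mice taken on day 1 for lung implantation CFU. From day 1, 12.5, 25, 50 or 100 mg/kg in 0.5% carboxymethylcellulose by daily oral gavage, 5 days/week. Ethambutol 100 mg/kg as positive control, untreated infected mice as negative, 5 mice per group. Lung homogenates plated on 7H11 selective agar on days 14 and 28.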

[17] = test system: Mycobacterium tuberculosis; experiment: Antimycobacterial activity against Mycobacterium tuberculosis H37Rv infected in BALB/c mouse model assessed as reduction in CFU counts in lung at 100 mg/kg administered daily via oral gavage for 5 days per week measured after 28 days post dosage relative to control; format: functional; procedure, shortened: as §4
[18] = test system: Mycobacterium tuberculosis; experiment: Antimycobacterial activity against Mycobacterium tuberculosis H37Rv infected in BALB/c mouse model assessed as reduction in CFU counts in lung at 200 mg/kg administered daily via oral gavage for 5 days per week measured after 28 days post dosage relative to control; format: functional
Procedure, shortened: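 Bactericidal-dose model in aerosol-infected BALB/c mice given 25, 50, 100 or 200 mg/kg orally in 0.5% carboxymethylcellulose in water for 4 weeks. Lung CFU compared with the count at treatment initiation; survival also recorded.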

[19] = test system: Mycobacterium tuberculosis; experiment: Antimycobacterial activity against Mycobacterium tuberculosis H37Rv infected in BALB/c mouse model assessed as protection against mouse mortality at 12.5 to 100 mg/kg administered daily via oral gavage for 5 days per week measured after 14 to 28 days post dosage; format: functional, organism-based
[20] = test system: Mycobacterium tuberculosis; experiment: Antimycobacterial activity against Mycobacterium tuberculosis H37Rv grown on serum of 100 mg/kg, po treated BALB/c mouse for 30 to 120 mins assessed as reduction in bacterial growth followed by bacterial addition incubated for 7 days by alamar blue reagent based serum inhibition titration assay; format: functional, organism-based; procedure, shortened: as §1
[21] = Oral bioavailability in BALB/c mouse at 100 mg/kg administered as single dose for 30 to 120 mins followed by Mycobacterium tuberculosis H37Rv addition to compound treated serum incubated for 7 days by alamar blue reagent based serum inhibition titration assay; format: ADME, organism-based; conditions: in vivo; procedure, shortened: as §1

In the case of `O=C(Nc1nc2ccc(OC(F)(F)F)cc2s1)C1CCCCCC1`, the MIC90 [1] is reported as > 300 µM.

For `CCCCCCCCNC(=O)c1cc2c(Cl)cc(Cl)cc2[nH]1`, the MIC90 [1] was > 300 µM.

With `C[C@@H]1[C@@H](NC(=O)c2cc3c(F)cc(F)cc3[nH]2)C[C@H]2C[C@@H]1C2(C)C` the MIC90 [1] was 0.19 µM (≈ 0.0632 µg/mL).

`Cc1ccc2cc(C(=O)NC3CCCCCCC3)[nH]c2c1` showed an MIC90 [1] of 0.11 µM (≈ 0.0313 µg/mL).

`C[C@@H]1[C@H]2C[C@@H](C[C@H]1NC(=O)c1cc3c(Cl)cc(Cl)cc3[nH]1)C2(C)C` showed an MIC90 [1] of 0.021 µM (≈ 0.00767 µg/mL), an MIC [2] of 43 µM (≈ 15.7 µg/mL) and an IC50 (Vero) of 43.8 µM. The selectivity ratio [3] was 2080, the Activity [4] was “Active” and the Drug uptake [5] was “Active”.

Compound `CC(C)=CCC/C(C)=C/CNC(=O)c1cc2c(Cl)cc(Cl)cc2[nH]1` has an MIC90 [1] of 11 µM (≈ 4.02 µg/mL).

`Nc1ccc2[nH]c(C(=O)NC3CCCCCCC3)cc2c1` showed an MIC90 [1] of 80 µM (≈ 22.8 µg/mL).

`Cc1cc(C)c2[nH]c(C(=O)NC3CCCCCCC3)cc2c1` showed an MIC90 [1] of 0.21 µM (≈ 0.0627 µg/mL).

In the case of `Cc1cc(C)c2cc(CNC(=O)C3CCCCCC3)[nH]c2c1`, the MIC90 [1] is reported as 54 µM (≈ 16.1 µg/mL).

`Cc1cc(C)c2cc(CNC3CCCCCCC3)[nH]c2c1` showed an MIC90 [1] of 0.31 µM (≈ 0.0882 µg/mL).

Work on `Nc1cccc2[nH]c(C(=O)NC3CCCCCCC3)cc12` yielded an MIC90 [1] of 20 µM (≈ 5.71 µg/mL).

Work on `CC1(C)[C@H]2CC[C@@]1(C)[C@H](NC(=O)c1cc3c(Cl)cc(Cl)cc3[nH]1)C2` yielded an MIC90 [1] of 0.043 µM (≈ 0.0157 µg/mL).

Work on `CC1(C)CCC(NC(=O)c2cc3c(Cl)cc(Cl)cc3[nH]2)CC1` yielded a Tmax [6] of 2 h, a Tmax [7] of 2 h and a Cmax [8] of 0.67 µg/mL. The Cmax [9] was 1300 ng/g, the AUC(0-t) [10] was 5.62 µg·h/mL and the AUClast [11] was 18.1 µg·h/g. The AUMClast [12] was 36.4 hr.hr.ug/ml, the AUMClast [13] was 150 hr2.ug/g and the MRT last [14] was 6.47 h. It also gave an MRT last [15] of 8.3 h, an Activity [16] of 0.45 log10CFU and an Activity [17] of 1.08 log10CFU. The Activity [18] was “inactive”, the Activity [19] was “Active” and the Activity [20] was “Active”. The Drug uptake [21] was “Active”.

`Cc1ccc2[nH]c(C(=O)NC3CCCCCC3)cc2c1` gave an MIC90 [1] of 7.4 µM (≈ 2 µg/mL).

For `CCCCCCCNC(=O)c1cc2c(Cl)cc(Cl)cc2[nH]1`, the MIC90 [1] was > 300 µM.

Compound `C[C@@H](NC(=O)c1cc2c(F)cc(F)cc2[nH]1)C1CCCCC1` has an MIC90 [1] of 13 µM (≈ 3.98 µg/mL).

In the case of `COc1cc(OC)c2cc(C(=O)NC3CCCCCC3)[nH]c2c1`, the MIC90 [1] is reported as 3.2 µM (≈ 1.01 µg/mL).

With `Cc1cccc2cc(C(=O)NC3CCCCCCC3)[nH]c12` the MIC90 [1] was 3.5 µM (≈ 0.995 µg/mL).

`Cc1cccc2cc(C(=O)NC3CCCCCC3)[nH]c12` gave an MIC90 [1] of 30 µM (≈ 8.11 µg/mL).

Work on `CC1(C)[C@@H]2CC[C@@H](CNC(=O)c3cc4c(Cl)cc(Cl)cc4[nH]3)[C@H]1C2` yielded an MIC90 [1] of 175 µM (≈ 63.9 µg/mL).
